In ChEMBL document CHEMBL1671716, “Antimicrobial susceptibility patterns for recent clinical isolates of anaerobic bacteria in South Korea” (2010):

Tests used:
[1] = test system: Bacteroides thetaiotaomicron; assay: Antimicrobial activity against Bacteroides thetaiotaomicron after 48 hrs by agar dilution method in presence of 4 ug/ml beta-lactamase inhibitor Tazobactam; assay type: functional
Summary of the method: (§1)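 MICs by CLSI agar dilution for piperacillin combined with tazobactam, with tazobactam held constant at 4 μg/ml. Clinical anaerobe isolates inoculated at 10^5 CFU by Steers replicator. Plates kept in an anaerobic chamber at 37°C for 48 h.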

[2] = test system: Clostridium perfringens; assay: Antimicrobial activity against Clostridium perfringens after 48 hrs by agar dilution method in presence of 4 ug/ml beta-lactamase inhibitor Tazobactam; assay type: functional
Summary of the method: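 Agar dilution per CLSI on Korean clinical C. perfringens isolates. Tazobactam at a fixed 4 μg/ml with piperacillin. 10^5 CFU spotted by replicator, then 48 h at 37°C in an anaerobic chamber. MIC read.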

[3] = test system: Prevotella intermedia; assay: Antimicrobial activity against Prevotella intermedia assessed as percent resistant isolates after 48 hrs by agar dilution method in presence of 4 ug/ml beta-lactamase inhibitor Tazobactam; assay type: functional
Summary of the method: (§2)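 CLSI agar dilution on recent Korean clinical anaerobe isolates. Inoculum 10^5 CFU per spot by replicator. Plates incubated in an anaerobic chamber at 37°C for 48 h. For piperacillin plus tazobactam, tazobactam was held constant at 4 μg/ml. Resistance and susceptibility rates derived from MICs.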

[4] = test system: Bacteroides fragilis; assay: Antimicrobial activity against Bacteroides fragilis after 48 hrs by agar dilution method in presence of 4 ug/ml beta-lactamase inhibitor Tazobactam; assay type: functional; summary of the method: as §1
[5] = test system: Anaerococcus prevotii; assay: Antimicrobial activity against Anaerococcus prevotii assessed as percent susceptible isolates after 48 hrs by agar dilution method in presence of 4 ug/ml beta-lactamase inhibitor Tazobactam; assay type: functional
[6] = test system: Hoylesella oralis; assay: Antimicrobial activity against Prevotella oralis assessed as percent resistant isolates after 48 hrs by agar dilution method in presence of 4 ug/ml beta-lactamase inhibitor Tazobactam; assay type: functional; summary of the method: as §2
[7] = test system: Fusobacterium nucleatum; assay: Antimicrobial activity against Fusobacterium nucleatum after 48 hrs by agar dilution method in presence of 4 ug/ml beta-lactamase inhibitor Tazobactam; assay type: functional
Summary of the method: (§3)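 CLSI agar dilution (M11-A7); inoculum 10^5 CFU applied by replicator; plates incubated anaerobically 48 h at 37°C. For piperacillin-tazobactam, tazobactam held constant at 4 μg/ml.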

[8] = test system: Fusobacterium necrogenes; assay: Antimicrobial activity against Fusobacterium necrogenes after 48 hrs by agar dilution method in presence of 4 ug/ml beta-lactamase inhibitor Tazobactam; assay type: functional; summary of the method: as §3
[9] = test system: Bacteroides caccae; assay: Antimicrobial activity against Bacteroides caccae assessed as percent resistant isolates after 48 hrs by agar dilution method in presence of 4 ug/ml beta-lactamase inhibitor Tazobactam; assay type: functional; summary of the method: as §2
[10] = test system: Actinomyces naeslundii; assay: Antimicrobial activity against Actinomyces naeslundii after 48 hrs by agar dilution method in presence of 4 ug/ml beta-lactamase inhibitor Tazobactam; assay type: functional; summary of the method: as §1
[11] = test system: Anaerococcus prevotii; assay: Antimicrobial activity against Anaerococcus prevotii assessed as percent resistant isolates after 48 hrs by agar dilution method in presence of 4 ug/ml beta-lactamase inhibitor Tazobactam; assay type: functional; summary of the method: as §2
[12] = test system: Bacteroides fragilis; assay: Antimicrobial activity against Bacteroides fragilis assessed as percent susceptible isolates after 48 hrs by agar dilution method in presence of 4 ug/ml beta-lactamase inhibitor Tazobactam; assay type: functional
[13] = test system: Prevotella buccae; assay: Antimicrobial activity against Prevotella buccae assessed as percent susceptible isolates after 48 hrs by agar dilution method in presence of 4 ug/ml beta-lactamase inhibitor Tazobactam; assay type: functional, Segatella buccae; summary of the method: as §3
[14] = test system: Clostridioides difficile; assay: Antimicrobial activity against Clostridium difficile assessed as percent susceptible isolates after 48 hrs by agar dilution method in presence of 4 ug/ml beta-lactamase inhibitor Tazobactam; assay type: functional; summary of the method: as §3
[15] = test system: Prevotella bivia; assay: Antimicrobial activity against Prevotella bivia assessed as percent resistant isolates after 48 hrs by agar dilution method in presence of 4 ug/ml beta-lactamase inhibitor Tazobactam; assay type: functional; summary of the method: as §2
[16] = test system: Clostridium perfringens; assay: Antimicrobial activity against Clostridium perfringens assessed as percent susceptible isolates after 48 hrs by agar dilution method in presence of 4 ug/ml beta-lactamase inhibitor Tazobactam; assay type: functional; summary of the method: as §2
[17] = test system: Eubacterium sp.; assay: Antimicrobial activity against Eubacterium sp. assessed as percent resistant isolates after 48 hrs by agar dilution method in presence of 4 ug/ml beta-lactamase inhibitor Tazobactam; assay type: functional; summary of the method: as §2
[18] = test system: Bacteroides thetaiotaomicron; assay: Antimicrobial activity against Bacteroides thetaiotaomicron assessed as percent susceptible isolates after 48 hrs by agar dilution method in presence of 4 ug/ml beta-lactamase inhibitor Tazobactam; assay type: functional
[19] = test system: Bacteroides ovatus; assay: Antimicrobial activity against Bacteroides ovatus assessed as percent susceptible isolates after 48 hrs by agar dilution method in presence of 4 ug/ml beta-lactamase inhibitor Tazobactam; assay type: functional
[20] = test system: Peptoniphilus asaccharolyticus; assay: Antimicrobial activity against Peptoniphilus asaccharolyticus assessed as percent resistant isolates after 48 hrs by agar dilution method in presence of 4 ug/ml beta-lactamase inhibitor Tazobactam; assay type: functional; summary of the method: as §2
[21] = test system: Anaerococcus prevotii; assay: Antimicrobial activity against Anaerococcus prevotii after 48 hrs by agar dilution method in presence of 4 ug/ml beta-lactamase inhibitor Tazobactam; assay type: functional; summary of the method: as §1
[22] = test system: Fusobacterium varium; assay: Antimicrobial activity against Fusobacterium varium after 48 hrs by agar dilution method in presence of 4 ug/ml beta-lactamase inhibitor Tazobactam; assay type: functional; summary of the method: as §3
[23] = test system: Prevotella buccae; assay: Antimicrobial activity against Prevotella buccae after 48 hrs by agar dilution method in presence of 4 ug/ml beta-lactamase inhibitor Tazobactam; assay type: functional; details: Segatella buccae; summary of the method: as §3
[24] = test system: Bacteroides caccae; assay: Antimicrobial activity against Bacteroides caccae after 48 hrs by agar dilution method in presence of 4 ug/ml beta-lactamase inhibitor Tazobactam; assay type: functional; summary of the method: as §1
[25] = test system: Prevotella intermedia; assay: Antimicrobial activity against Prevotella intermedia after 48 hrs by agar dilution method in presence of 4 ug/ml beta-lactamase inhibitor Tazobactam; assay type: functional; summary of the method: as §3
[26] = test system: Clostridioides difficile; assay: Antimicrobial activity against Clostridium difficile assessed as percent resistant isolates after 48 hrs by agar dilution method in presence of 4 ug/ml beta-lactamase inhibitor Tazobactam; assay type: functional; summary of the method: as §2
[27] = test system: Peptoniphilus asaccharolyticus; assay: Antimicrobial activity against Peptoniphilus asaccharolyticus assessed as percent susceptible isolates after 48 hrs by agar dilution method in presence of 4 ug/ml beta-lactamase inhibitor Tazobactam; assay type: functional; summary of the method: as §3
[28] = test system: Phocaeicola vulgatus; assay: Antimicrobial activity against Bacteroides vulgatus after 48 hrs by agar dilution method in presence of 4 ug/ml beta-lactamase inhibitor Tazobactam; assay type: functional; summary of the method: as §1
[29] = test system: Eggerthella lenta; assay: Antimicrobial activity against Eubacterium lentum assessed as percent resistant isolates after 48 hrs by agar dilution method in presence of 4 ug/ml beta-lactamase inhibitor Tazobactam; assay type: functional; summary of the method: as §2
[30] = test system: Hoylesella oralis; assay: Antimicrobial activity against Prevotella oralis assessed as percent susceptible isolates after 48 hrs by agar dilution method in presence of 4 ug/ml beta-lactamase inhibitor Tazobactam; assay type: functional
[31] = test system: Schaalia meyeri; assay: Antimicrobial activity against Actinomyces meyeri assessed as percent resistant isolates after 48 hrs by agar dilution method in presence of 4 ug/ml beta-lactamase inhibitor Tazobactam; assay type: functional; summary of the method: as §2
[32] = test system: Actinomyces israelii; assay: Antimicrobial activity against Actinomyces israelii after 48 hrs by agar dilution method in presence of 4 ug/ml beta-lactamase inhibitor Tazobactam; assay type: functional; summary of the method: as §1
[33] = test system: Phocaeicola vulgatus; assay: Antimicrobial activity against Bacteroides vulgatus assessed as percent resistant isolates after 48 hrs by agar dilution method in presence of 4 ug/ml beta-lactamase inhibitor Tazobactam; assay type: functional; summary of the method: as §2

## CCN1CCN(C(=O)N[C@@H](C(=O)N[C@@H]2C(=O)N3[C@@H]2SC(C)(C)[C@@H]3C(=O)O)c2ccccc2)C(=O)C1=O [PIPERACILLIN]
[1]
  MIC50: 8 µg/mL
  MIC90: 64 µg/mL
[2]
  MIC50: 0.25 µg/mL
  MIC90: 0.5 µg/mL
[3]
  Activity: 0%
[4]
  MIC50: 1 µg/mL
  MIC90: 4 µg/mL
[5]
  Activity: 100%
[6]
  Activity: 0%
[7]
  MIC: 0.03 µg/mL
[8]
  MIC: 0.03 µg/mL
[9]
  Activity: 7%
[10]
  MIC50: 0.5 µg/mL
  MIC90: 8 µg/mL
[11]
  Activity: 0%
[12]
  Activity: 97%
[13]
  Activity: 100%
[14]
  Activity: 100%
[15]
  Activity: 0%
[16]
  Activity: 100%
[17]
  Activity: 0%
[18]
  Activity: 89%
[19]
  Activity: 89%
[20]
  Activity: 0%
[21]
  MIC50: 0.125 µg/mL
  MIC90: 0.125 µg/mL
[22]
  MIC: 0.03 µg/mL
[23]
  MIC50: ≤ 0.03 µg/mL
  MIC90: 4 µg/mL
[24]
  MIC50: 8 µg/mL
  MIC90: 64 µg/mL
[25]
  MIC50: ≤ 0.03 µg/mL
  MIC90: ≤ 0.03 µg/mL
[26]
  Activity: 0%
[27]
  Activity: 100%
[28]
  MIC50: 8 µg/mL
  MIC90: 64 µg/mL
[29]
  Activity: 0%
[30]
  Activity: 100%
[31]
  Activity: 0%
[32]
  MIC50: 0.5 µg/mL
  MIC90: 8 µg/mL
[33]
  Activity: 7%
